# From ChEMBL document CHEMBL4196195, “( R)- N-(1-Methyl-2-hydroxyethyl)-13-( S)-methyl-arachidonamide (AMG315): A Novel Chiral Potent Endocannabinoid Ligand with Stability to Metabolizing Enzymes” (J Med Chem, 2018)
# The source made the active and inactive calls.
# Tests used:
# Cannabinoid receptor 1 [1] = biological target: T1, Cannabinoid receptor 1 (Rattus norvegicus, UniProt P20272); assay: Displacement of [3H]CP-55,940 from CB1 receptor in rat brain membranes in absence of FAAH inhibitor PMSF by radioligand binding assay; assay type: cell membranes, Membrane
# Cannabinoid receptor 1 [2] = biological target: T1, Cannabinoid receptor 1; assay: Displacement of [3H]CP-55,940 from CB1 receptor in rat brain membranes in presence of FAAH inhibitor PMSF by radioligand binding assay; assay type: cell membranes, Membrane
# [3] = biological target: Cannabinoid receptor 1 (Rattus norvegicus) (UniProt P20272); assay: Agonist activity at rat CB1 receptor expressed in HEK293 cells assessed as inhibition of forskolin-induced cAMP accumulation incubated for 30 mins relative to 500 nM CP-55,940; assay type: functional, cell-based
# [4] = biological target: T2, ABHD6 (monoacylglycerol lipase ABHD6) (Homo sapiens, UniProt Q9BV23); assay: Stability assessed as human ABHD6-mediated compound hydrolysis by HPLC analysis; assay type: ADME; details: read-out: Stability
# T2 sequence (Q9BV23 whole entry): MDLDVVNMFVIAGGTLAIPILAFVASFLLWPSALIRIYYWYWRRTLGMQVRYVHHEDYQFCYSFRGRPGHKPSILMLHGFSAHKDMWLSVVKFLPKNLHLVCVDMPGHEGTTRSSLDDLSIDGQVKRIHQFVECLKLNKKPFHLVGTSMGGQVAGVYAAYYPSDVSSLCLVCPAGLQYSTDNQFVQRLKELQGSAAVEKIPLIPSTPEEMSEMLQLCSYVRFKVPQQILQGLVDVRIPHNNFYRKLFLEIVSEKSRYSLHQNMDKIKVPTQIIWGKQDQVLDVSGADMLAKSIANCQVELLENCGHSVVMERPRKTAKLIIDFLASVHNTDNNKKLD
# Summary of the method: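 Human MGL or ABHD6 expressed in E. coli BL21(DE3); cell lysate in 150 mM NaCl, 50 mM Tris, 1% Triton X-100, pH 8.0. Lysate (0.5 µg total protein) incubated at 37 °C with compound or 2-AG reference for 30 min. Samples at 0–30 min quenched in acetonitrile. Analysed by C18 reversed-phase HPLC with UV at 204 nm against external standards.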
# [5] = biological target: T3, Prostaglandin G/H synthase 2 (Mus musculus, UniProt Q05769); assay: Stability assessed as mouse COX2-mediated compound oxidation by measuring oxygen consumption by polarographic assay; assay type: ADME
# T3 sequence (Q05769 whole entry): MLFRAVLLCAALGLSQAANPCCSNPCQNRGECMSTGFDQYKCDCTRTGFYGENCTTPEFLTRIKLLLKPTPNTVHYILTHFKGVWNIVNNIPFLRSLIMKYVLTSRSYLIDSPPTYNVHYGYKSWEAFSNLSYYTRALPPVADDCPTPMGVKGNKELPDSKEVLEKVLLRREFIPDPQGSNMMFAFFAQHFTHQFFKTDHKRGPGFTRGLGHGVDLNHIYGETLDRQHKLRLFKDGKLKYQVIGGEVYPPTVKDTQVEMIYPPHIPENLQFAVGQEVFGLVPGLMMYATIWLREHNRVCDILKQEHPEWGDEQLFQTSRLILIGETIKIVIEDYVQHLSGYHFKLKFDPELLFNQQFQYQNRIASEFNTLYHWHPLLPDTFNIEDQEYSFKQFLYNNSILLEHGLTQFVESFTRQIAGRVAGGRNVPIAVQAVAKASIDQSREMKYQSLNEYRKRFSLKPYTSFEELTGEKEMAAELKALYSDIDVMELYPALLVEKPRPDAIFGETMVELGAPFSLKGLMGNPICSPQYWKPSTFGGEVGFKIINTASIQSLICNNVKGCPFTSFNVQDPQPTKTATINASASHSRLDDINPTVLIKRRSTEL
# Mus musculus [6] = assay: Antiallodynic activity in CB1 receptor knockout CD1 mouse model of CFA-induced inflammatory pain assessed as increase in CFA-reduced mechanical paw withdrawal threshold at 5 mg/kg, ip measured at 10 to 120 mins post injection; assay type: functional, organism-based
# Summary of the method: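 Adult male mice (39 ± 10 g), wild-type CD1 or CB1 KO on CD1 background, single housed. CFA:saline 1:1 (20 μL) injected intraplantar into right hind paw; 48 h allowed before dosing. Drug given ip in 5 mL/kg, vehicle group included. Electronic von Frey (90 g probe) after ≥30 min habituation, read in duplicate per paw, at baseline, 48 h post-CFA and 10, 30, 60, 120 min post-dose. Two-way mixed ANOVA with Bonferroni post hoc tests.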
# Mus musculus [7] = assay: Effect on mechanical paw withdrawal threshold of contralateral paw in CD1 mouse model of CFA-induced inflammatory pain at 5 mg/kg, ip measured at 10 to 120 mins post injection; assay type: ADME, organism-based; details: in vivo
# Summary of the method: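 Wild-type CD1 or CB1 KO (CD1 background) adult male mice. Unilateral intraplantar CFA:saline 1:1 (20 μL) into right hind paw, 48 h before ip dosing (5 mL/kg); vehicle controls. Threshold of the uninjected contralateral paw measured by electronic von Frey (90 g probe), duplicate readings averaged, at 10, 30, 60, 120 min post-dose. Two-way mixed ANOVA.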
# T1 sequence (P20272 whole entry): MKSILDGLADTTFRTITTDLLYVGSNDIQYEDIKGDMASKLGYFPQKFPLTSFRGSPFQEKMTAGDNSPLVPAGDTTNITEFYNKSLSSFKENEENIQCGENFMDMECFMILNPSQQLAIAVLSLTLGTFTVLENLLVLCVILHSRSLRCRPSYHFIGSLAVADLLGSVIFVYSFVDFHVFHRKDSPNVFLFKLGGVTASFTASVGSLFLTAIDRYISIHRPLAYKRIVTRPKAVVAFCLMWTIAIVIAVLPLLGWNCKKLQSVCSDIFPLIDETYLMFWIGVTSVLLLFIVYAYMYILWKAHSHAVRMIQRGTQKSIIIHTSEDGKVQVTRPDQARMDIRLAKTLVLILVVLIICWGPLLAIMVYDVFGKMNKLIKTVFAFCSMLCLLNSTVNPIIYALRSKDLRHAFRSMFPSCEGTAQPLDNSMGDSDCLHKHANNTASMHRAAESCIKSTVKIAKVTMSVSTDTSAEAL
# Chain of Cannabinoid receptor 1 (Rattus norvegicus) (P20272 whole entry): as above
smiles,measurement,setting,value
CCCCC/C=C\[C@H](C)/C=C\C/C=C\C/C=C\CCCC(=O)N[C@H](C)CO,Ki,Cannabinoid receptor 1 [1],7.8 nM
same,Ki,Cannabinoid receptor 1 [2],8.9 nM
same,Emax,[3],76%
same,half-life,[4],30 min
same,Stability,[5],Stable
same,Activity,Mus musculus [6],inactive
same,Activity,Mus musculus [7],Non-Toxic
